Reference: ChEMBL document CHEMBL1921722, “In vitro and in vivo evaluation of select kahalalide F analogs with antitumor and antifungal activities” (Bioorg Med Chem, 2011)
In brackets after ≈: the same amount, converted by molar mass. Activity calls are given as the source filed them.

How the values were obtained:
[1] = test system: SK-MEL-2; experiment: Cytotoxicity against human SK-MEL-2 cells by sulforhodamine B assay; assay type: functional
Outline: (§1)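 NCI Developmental Therapeutics Program 60-cell-line human tumor panel screen, run at NCI. A single-concentration pre-screen was followed by a five-concentration dose-response in 10-fold steps. GI50 is the concentration that reduces growth of treated cells to half that of untreated control cells. TGI is the concentration that completely halts growth.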

[2] = test system: OVCAR-3; experiment: Cytotoxicity against human OVCAR3 cells by sulforhodamine B assay; assay type: functional; outline: as §1
[3] = test system: SK-OV-3; experiment: Cytotoxicity against human SKOV3 cells by sulforhodamine B assay; assay type: functional; outline: as §1
[4] = test system: UACC-257; experiment: Cytotoxicity against human UACC257 cells assessed as cell growth at 8 nM by sulforhodamine B assay relative to control; assay type: functional; settings: read-out: Activity
[5] = test system: SK-MEL-28; experiment: Cytotoxicity against human SK-MEL-28 cells assessed as cell growth at 8 nM by sulforhodamine B assay relative to control; assay type: functional; settings: read-out: Activity
[6] = test system: SNB-19; experiment: Cytotoxicity against human SNB19 cells assessed as cell growth at 8 nM by sulforhodamine B assay relative to control; assay type: functional; settings: read-out: Activity
[7] = test system: Cryptococcus neoformans; experiment: Antimicrobial activity against Cryptococcus neoformans ATCC 90113 by CLSI method; assay type: functional, organism-based
[8] = test system: Mus musculus; experiment: Acute toxicity in athymic nude mouse assessed as mortality at 400 mg/kg, […] after 19 days; assay type: organism-based; parameters: dose 400 mg/kg, route intraperitoneal; settings: in vivo, ip, 456 h
[9] = test system: Mus musculus; experiment: Acute toxicity in athymic nude mouse assessed as mortality at 200 mg/kg, […] after 19 days; assay type: organism-based; parameters: dose 200 mg/kg, route intraperitoneal; settings: in vivo, ip, 456 h
[10] = test system: SR; experiment: Cytotoxicity against human SR cells assessed as cell growth at 8 nM by sulforhodamine B assay relative to control; assay type: functional; settings: read-out: Activity
[11] = test system: OVCAR-3; experiment: Cytotoxicity against human OVCAR3 cells assessed as cell growth at 8 nM by sulforhodamine B assay relative to control; assay type: functional; settings: read-out: Activity
[12] = test system: T47D; experiment: Cytotoxicity against human T47D cells assessed as cell growth at 8 nM by sulforhodamine B assay relative to control; assay type: functional; settings: read-out: Activity
[13] = test system: SF-539; experiment: Cytotoxicity against human SF539 cells assessed as cell growth at 80 nM by sulforhodamine B assay relative to control; assay type: functional; settings: read-out: Activity
[14] = test system: SK-MEL-28; experiment: Cytotoxicity against human SK-MEL-28 cells assessed as cell growth at 80 nM by sulforhodamine B assay relative to control; assay type: functional; settings: read-out: Activity
[15] = test system: IGROV-1; experiment: Cytotoxicity against human IGROV1 cells assessed as cell growth at 80 nM by sulforhodamine B assay relative to control; assay type: functional; settings: read-out: Activity
[16] = test system: DU-145; experiment: Cytotoxicity against human DU145 cells assessed as cell growth at 80 nM by sulforhodamine B assay relative to control; assay type: functional; settings: read-out: Activity
[17] = test system: EKVX; experiment: Cytotoxicity against human EKVX cells assessed as cell growth at 800 nM by sulforhodamine B assay relative to control; assay type: functional; settings: read-out: Activity
[18] = test system: NCI-H522; experiment: Cytotoxicity against human NCI-H522 cells assessed as cell growth at 800 nM by sulforhodamine B assay relative to control; assay type: functional; settings: read-out: Activity
[19] = test system: SK-MEL-2; experiment: Cytotoxicity against human SK-MEL-2 cells assessed as cell growth at 800 nM by sulforhodamine B assay relative to control; assay type: functional; settings: read-out: Activity
[20] = test system: NCI/ADR-RES; experiment: Cytotoxicity against human NCI/ADR-RES cells assessed as cell growth at 800 nM by sulforhodamine B assay relative to control; assay type: functional; settings: read-out: Activity
[21] = test system: SR; experiment: Cytotoxicity against human SR cells assessed as cell growth at 8 uM by sulforhodamine B assay relative to control; assay type: functional; settings: read-out: Activity
[22] = test system: SF-268; experiment: Cytotoxicity against human SF268 cells assessed as cell growth at 8 uM by sulforhodamine B assay relative to control; assay type: functional; settings: read-out: Activity
[23] = test system: Malme-3M; experiment: Cytotoxicity against human MALME-3M cells assessed as cell growth at 8 uM by sulforhodamine B assay relative to control; assay type: functional; settings: read-out: Activity
[24] = test system: SK-MEL-28; experiment: Cytotoxicity against human SK-MEL-28 cells assessed as cell growth at 8 uM by sulforhodamine B assay relative to control; assay type: functional; settings: read-out: Activity
[25] = test system: OVCAR-8; experiment: Cytotoxicity against human OVCAR8 cells assessed as cell growth at 8 uM by sulforhodamine B assay relative to control; assay type: functional; settings: read-out: Activity
[26] = test system: 786-0; experiment: Cytotoxicity against human 786-0 cells assessed as cell growth at 8 uM by sulforhodamine B assay relative to control; assay type: functional; settings: read-out: Activity
Outline: (§2)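 Run at NCI in the DTP 60-cell-line human tumor panel by standard procedure. Compounds were first screened at a single concentration, then tested at five tenfold-spaced concentrations. GI50 is the concentration reducing treated-cell growth to half that of untreated controls; TGI is the concentration completely halting growth.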

[27] = test system: SN12C; experiment: Cytotoxicity against human SN12C cells assessed as cell growth at 8 uM by sulforhodamine B assay relative to control; assay type: functional; settings: read-out: Activity
[28] = test system: DU-145; experiment: Cytotoxicity against human DU145 cells assessed as cell growth at 8 uM by sulforhodamine B assay relative to control; assay type: functional; settings: read-out: Activity; outline: as §2
[29] = test system: MCF7; experiment: Cytotoxicity against human MCF7 cells assessed as cell growth at 8 uM by sulforhodamine B assay relative to control; assay type: functional; settings: read-out: Activity
[30] = test system: EKVX; experiment: Cytotoxicity against human EKVX cells assessed as cell growth at 80 uM by sulforhodamine B assay relative to control; assay type: functional; settings: read-out: Activity
[31] = test system: NCI-H522; experiment: Cytotoxicity against human NCI-H522 cells assessed as cell growth at 80 uM by sulforhodamine B assay relative to control; assay type: functional; settings: read-out: Activity
[32] = test system: HCT-15; experiment: Cytotoxicity against human HCT15 cells assessed as cell growth at 80 uM by sulforhodamine B assay relative to control; assay type: functional; settings: read-out: Activity
[33] = test system: SK-MEL-5; experiment: Cytotoxicity against human SK-MEL-5 cells assessed as cell growth at 80 uM by sulforhodamine B assay relative to control; assay type: functional; settings: read-out: Activity
[34] = test system: RXF 393; experiment: Cytotoxicity against human RXF393 cells assessed as cell growth at 80 uM by sulforhodamine B assay relative to control; assay type: functional; settings: read-out: Activity
[35] = test system: SN12C; experiment: Cytotoxicity against human SN12C cells assessed as cell growth at 80 uM by sulforhodamine B assay relative to control; assay type: functional; settings: read-out: Activity
[36] = test system: LOX IMVI; experiment: Antitumor activity against human LOXIMVI cells xenografted in mouse assessed as tumor cell killing at 4.7 mg/kg, ip qd for 4 days by MTT assay; assay type: functional, organism-based; parameters: dose 4.7 mg/kg
Outline: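 Hollow-fiber assay in mice. Tumor lines were grown in RPMI-1640 with 10% FBS and 2 mM glutamine. Cells at 2 × 10^6 cells/ml were loaded into 1 mm PVDF fibers (500,000 Da cutoff), heat-sealed at 2 cm and held 24–48 h at 37 °C, 5% CO2 before implantation. Compound was given IP. Fibers were collected the day after the fourth treatment for MTT (OD 540 nm, group means). A ≥50% cut in percent net growth versus vehicle counted as positive.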

[37] = test system: RPMI-8226; experiment: Cytotoxicity against human RPMI8226 cells by sulforhodamine B assay; assay type: functional; outline: as §1
[38] = test system: NCI-H23; experiment: Cytotoxicity against human NCI-H23 cells by sulforhodamine B assay; assay type: functional; outline: as §1

Compound: C/C=C1\NC(=O)[C@H](Cc2ccccc2)NC(=O)[C@@H](C(C)C)NC(=O)[C@@H]([C@@H](C)CC)NC(=O)[C@H](NC(=O)[C@H](NC(=O)[C@H](CCCNCc2ccc(N3CCOCC3)cc2)NC(=O)[C@H]2CCCN2C(=O)[C@H](NC(=O)[C@@H](NC(=O)[C@@H](NC(=O)[C@H](NC(=O)CCCC(C)C)C(C)C)[C@@H](C)O)C(C)C)C(C)C)[C@@H](C)CC)[C@@H](C)OC(=O)[C@H](C(C)C)NC1=O
- GI50 [1]: 1510 nM
- TGI ([1]; read-out: pTGI (converted)): 2880 nM
- GI50 [2]: 617 nM
- TGI ([2]; read-out: pTGI (converted)): 1860 nM
- GI50 ([3]; read-out: GI50): 178 nM
- TGI ([3]; read-out: TGI): 415 nM
- GI50 ([3]; read-out: pGI50 (converted)): 178 nM
- TGI ([3]; read-out: pTGI (converted)): 417 nM
- growth at 0.008 µM [4]: 101%
- growth at 0.008 µM [5]: 87%
- growth at 0.008 µM [6]: 95%
- IC50 [7]: 1730 nM
- MFC [7]: 10 µM (≈ 16.5 µg/mL)
- MIC [7]: 5 µM (≈ 8.27 µg/mL)
- Activity [8]: Toxic
- Activity [9]: Toxic
- growth at 0.008 µM [10]: 103%
- growth at 0.008 µM [11]: 100%
- growth at 0.008 µM [12]: 101%
- growth at 0.08 µM [13]: 101%
- growth at 0.08 µM [14]: 99%
- growth at 0.08 µM [15]: 106%
- growth at 0.08 µM [16]: 89%
- growth at 0.8 µM [17]: 53%
- growth at 0.8 µM [18]: 101%
- growth at 0.8 µM [19]: 105%
- growth at 0.8 µM [20]: 85%
- growth at 8 µM [21]: 15%
- growth at 8 µM [22]: -52%
- growth at 8 µM [23]: -71%
- growth at 8 µM [24]: -85%
- growth at 8 µM [25]: -34%
- growth at 8 µM [26]: -88%
- growth at 8 µM [27]: -47%
- growth at 8 µM [28]: -96%
- growth at 8 µM [29]: -53%
- growth at 80 µM [30]: -46%
- growth at 80 µM [31]: -22%
- growth at 80 µM [32]: -45%
- growth at 80 µM [33]: -56%
- growth at 80 µM [34]: -27%
- growth at 80 µM [35]: -17%
- Activity [36]: inactive
- GI50 ([37]; read-out: GI50): 1130 nM
- TGI ([37]; read-out: TGI): 2510 nM
- GI50 ([37]; read-out: pGI50 (converted)): 1120 nM
- TGI ([37]; read-out: pTGI (converted)): 2510 nM
- GI50 [38]: 1550 nM
- LC50 [38]: 6310 nM
- TGI ([38]; read-out: pTGI (converted)): 3090 nM
